Assays:
[1] = tested on: Cavia porcellus; assay: In vivo histamine induced lethality after 96 hours of iv administration in guinea pig; type: functional
[2] = tested on: Rattus norvegicus; assay: Inhibition of serotonin skin reaction in rat after 2 hr of subcutaneous administration.; type: functional; settings: sc
[3] = tested on: Rattus norvegicus; assay: In vivo antihistaminic activity using compound 48/80 induced lethality test after 1 hr of subcutaneous administration in rat; type: functional; settings: sc
Procedure, shortened: (§1)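 Protection was survival for 4 h after challenge. ED50 with confidence limits was calculated by Finney from five rats per dose and at least three doses of a geometric series (0.0025–40 mg/kg). Estimated ED50 used at least two rats per dose.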

[4] = tested on: Rattus norvegicus; assay: Inhibition of serotonin skin reaction in rat after 2 hr of oral administration; type: functional
Procedure, shortened: (§2)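 Test compound or solvent given orally to rats 2 h before four intradermal injections into clipped back: two of 50 μL histamine dihydrochloride (1 mg/mL in saline), two of 50 μL serotonin (2 μg/mL in saline). Then iv 0.5 mL of 0.5% trypan blue. Bluing of skin reactions scored 30 min later.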

[5] = tested on: Rattus norvegicus; assay: Inhibition of mydriatic activity in rat after 2 hr of oral administration.; type: functional
[6] = tested on: Cavia porcellus; assay: In vivo histamine induced lethality after 48 hours of iv administration in guinea pig; type: functional
Procedure, shortened: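 Male albino guinea pigs (280–360 g) were dosed orally 3, 24, 48 or 96 h before an iv challenge with histamine dihydrochloride (1.25 mg/kg). Protection was survival at 1 h. Doses rose in 2-fold steps from 0.0025 mg/kg, with at least three doses and 4–6 animals per dose and time point. PD50 with confidence limits was computed by Finney.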

[7] = tested on: Rattus norvegicus; assay: Inhibition of histamine skin reaction in rat after 2 hr of oral administration; type: functional; procedure, shortened: as §2
[8] = tested on: Cavia porcellus; assay: In vivo histamine induced lethality after 3 hours of iv administration in guinea pig; type: functional
[9] = tested on: Rattus norvegicus; assay: Inhibition of histamine skin reaction in rat after 2 hr of subcutaneous administration.; type: functional; settings: sc
[10] = tested on: Cavia porcellus; assay: In vivo histamine induced lethality after 24 hours of iv administration in guinea pig; type: functional
[11] = tested on: Rattus norvegicus; assay: Inhibition of mydriatic activity in rat after 2 hr of intraperitoneal administration; type: functional; settings: ip
[12] = tested on: Cavia porcellus; assay: In vivo histamine induced lethality after 8 hours of iv administration in guinea pig; type: functional
[13] = tested on: Rattus norvegicus; assay: In vivo antihistaminic activity using compound 48/80 induced lethality test in rat after 2 hr of oral administration; type: functional; procedure, shortened: as §1
[14] = tested on: Rattus norvegicus; assay: Inhibition of histamine skin reaction in rat after 2 hr of oral administration.; type: functional; procedure, shortened: as §2
[15] = tested on: Rattus norvegicus; assay: Inhibition of serotonin skin reaction in rat after 2 hr of oral administration.; type: functional; procedure, shortened: as §2
[16] = tested on: Rattus norvegicus; assay: In vivo antihistaminic activity using compound 48/80 induced lethality test in rat after 2 hr of subcutaneous administration; type: functional; settings: sc; procedure, shortened: as §1
[17] = tested on: Rattus norvegicus; assay: In vivo antihistaminic activity using compound 48/80 induced lethality test in rat after 2 hr of oral administration; C represents estimated ED50 values used whenever possible for comparison of relative potencies; type: functional, organism-based
Procedure, shortened: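 Protection = survival 4 h after challenge. ED50 (dose giving 50% survival) calculated with confidence limits by Finney, five animals per dose, at least three doses from geometric series 0.0025–40.0 mg/kg. Estimated ED50 values based on at least two animals per dose.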

[18] = tested on: Rattus norvegicus; assay: In vivo antihistaminic activity using compound 48/80 induced lethality test in rat after 2 hr of oral administration.; type: functional; procedure, shortened: as §1
[19] = tested on: Rattus norvegicus; assay: Inhibition of mydriatic activity in rat after 2 hr of intraperitoneal administration.; type: functional; settings: ip
[20] = tested on: Rattus norvegicus; assay: In vivo antihistaminic activity using compound 48/80 induced lethality test in rat 2 hr after oral administration; type: functional; procedure, shortened: as §1
[21] = tested on: Rattus norvegicus; assay: Inhibition of mydriatic activity in rat after 2 hr of oral administration; type: functional
[22] = tested on: Rattus norvegicus; assay: In vivo antihistaminic activity using compound 48/80 induced lethality test in rat after 2 hr( oral administration); type: functional; procedure, shortened: as §1

Work on `COc1ccc(CCN2CCC(Nc3nc4ccccc4n3Cc3ccc(F)cc3)CC2)cc1` [ASTEMIZOLE] yielded an ED50 [1] of 0.19 mg/kg, an ED50 [2] greater than 2.5 mg/kg and an ED50 [3] of 0.11 mg/kg. The ED50 [4] was 14.2 mg/kg, the ED50 [5] was greater than 160 mg/kg and the ED50 [6] was 0.04 mg/kg. The ED50 [7] was 0.13 mg/kg, the ED50 [8] was 0.33 mg/kg and the ED50 [9] was 0.15 mg/kg. It also gave an ED50 [10] of 0.07 mg/kg, an ED50 [11] greater than 40 mg/kg and an ED50 [12] of 0.17 mg/kg. The ED50 [13] was 0.11 mg/kg.
Work on `O=c1[nH]c2ccccc2n1CCCN1CCN(C(c2ccccc2)c2ccccc2)CC1` [OXATOMIDE] yielded an ED50 [14] of 9.36 mg/kg, an ED50 [5] greater than 160 mg/kg and an ED50 [8] of 0.2 mg/kg. For the same compound, the ED50 [10] was greater than 5 mg/kg, the ED50 [12] was 1.25 mg/kg and the ED50 [15] was 32.6 mg/kg.
Compound `CN1CCC(=C2c3ccccc3CCc3cccnc32)CC1` [AZATADINE] has an ED50 [4] of 18.8 mg/kg, an ED50 [5] of 5.39 mg/kg and an ED50 [6] greater than 2.5 mg/kg. For the same compound, the ED50 [7] was 0.77 mg/kg, the ED50 [8] was 0.014 mg/kg and the ED50 [16] was 0.049 mg/kg. For the same compound, the ED50 [12] was 0.06 mg/kg and the ED50 [13] was 0.48 mg/kg.
`O=[N+]([O-])c1ccc(CCN2CCC(Nc3nc4ccccc4n3Cc3ccc(F)cc3)CC2)cc1` was tested, and the ED50 [3] was greater than 2.5 mg/kg and the ED50 [17] was “Estimated ED50 values used whenever possible”.
`Fc1ccc(Cn2c(NC3CCN(CCc4ccccc4)CC3)nc3cc(F)ccc32)cc1` showed an ED50 [18] greater than 2.5 mg/kg and an ED50 [3] of 1.25 mg/kg.
`Br.OCCN1CCC(Nc2nc3ccccc3n2Cc2ccc(F)cc2)CC1` gave an ED50 [1] of 2.15 mg/kg, an ED50 [2] greater than 0.63 mg/kg and an ED50 [3] of 0.04 mg/kg. It also gave an ED50 [19] greater than 40 mg/kg, an ED50 [6] of 0.3 mg/kg and an ED50 [8] of 0.04 mg/kg. The ED50 [9] was 0.08 mg/kg, the ED50 [10] was 0.09 mg/kg and the ED50 [12] was 0.07 mg/kg. It also gave an ED50 [13] of 0.63 mg/kg.
Work on `CN1CCC(Nc2nc3ccccc3n2Cc2ccc(F)cc2)CC1` yielded an ED50 [2] of no less than 0.63 mg/kg, an ED50 [3] of 0.16 mg/kg and an ED50 [9] of 0.04 mg/kg. For the same compound, the ED50 [11] was greater than 40 mg/kg and the ED50 [13] was 2.5 mg/kg.
In the case of `Fc1ccc(Cn2c(NC3CCN(CCc4ccccc4)CC3)nc3ccc(F)cc32)cc1`, the ED50 [18] is reported as 0.63 mg/kg and the ED50 [3] is reported as 1.25 mg/kg.
In the case of `COc1ccc(CN(CCN(C)C)c2ccccn2)cc1` [PYRILAMINE], the ED50 [20] is reported as 56.6 mg/kg, the ED50 [14] is reported as greater than 40 mg/kg and the ED50 [21] is reported as 56.5 mg/kg. It also gave an ED50 [15] greater than 40 mg/kg.
Compound `COc1ccc(C(=O)Oc2ccc(CCN3CCC(Nc4nc5ccccc5n4Cc4ccc(F)cc4)CC3)cc2)cc1` has an ED50 [3] of 0.63 mg/kg and an ED50 [13] of 0.16 mg/kg.
In the case of `Cl.O=C(COc1ccc(CCN2CCC(Nc3nc4ccccc4n3Cc3ccc(F)cc3)CC2)cc1)N1CCCCC1`, the ED50 [3] is reported as 1.25 mg/kg and the ED50 [13] is reported as 1.25 mg/kg.
With `NC(=O)COc1ccc(CCN2CCC(Nc3nc4ccccc4n3Cc3ccc(F)cc3)CC2)cc1` the ED50 [3] was 1.25 mg/kg and the ED50 [13] was 2.5 mg/kg.
With `Oc1ccc(CCN2CCC(Nc3nc4ccccc4n3Cc3ccc(F)cc3)CC2)cc1` [DESMETHEYLASTEMIZOLE] the ED50 [1] was 0.27 mg/kg, the ED50 [2] was no less than 0.63 mg/kg and the ED50 [3] was 0.16 mg/kg. The ED50 [19] was greater than 40 mg/kg, the ED50 [6] was 0.12 mg/kg and the ED50 [8] was 0.19 mg/kg. The ED50 [9] was 0.08 mg/kg, the ED50 [10] was 0.06 mg/kg and the ED50 [12] was 0.08 mg/kg. It also gave an ED50 [13] of 0.1 mg/kg.
`O=C(Cc1ccccc1)Oc1ccc(CCN2CCC(Nc3nc4ccccc4n3Cc3ccc(F)cc3)CC2)cc1` was tested, and the ED50 [3] was 0.31 mg/kg and the ED50 [13] was 0.08 mg/kg.
Work on `COC(=O)Oc1ccc(CCN2CCC(Nc3nc4ccccc4n3Cc3ccc(F)cc3)CC2)cc1` yielded an ED50 [3] of 0.16 mg/kg and an ED50 [13] of 0.16 mg/kg.
Compound `Cl.NCCN1CCC(Nc2nc3ccccc3n2Cc2ccc(F)cc2)CC1` has an ED50 [3] of 1.25 mg/kg and an ED50 [13] greater than 2.5 mg/kg.
With `CN1CCC(=C2c3ccccc3C=Cc3ccccc32)CC1` [CYPROHEPTADINE] the ED50 [14] was 0.89 mg/kg, the ED50 [5] was 9.36 mg/kg and the ED50 [8] was 0.08 mg/kg. It also gave an ED50 [10] greater than 2.5 mg/kg, an ED50 [12] of 0.88 mg/kg and an ED50 [22] of 1.13 mg/kg. For the same compound, the ED50 [15] was 2.35 mg/kg.
For `O=C(NCCN1CCC(Nc2nc3ccccc3n2Cc2ccc(F)cc2)CC1)c1ccc(F)cc1`, the ED50 [3] was 0.31 mg/kg and the ED50 [13] was 2.5 mg/kg.
In the case of `COc1ccc(CCN2CCC(Nc3nc4ccccc4n3Cc3ccc(F)cc3)CC2)cc1OC`, the ED50 [3] is reported as 1.25 mg/kg and the ED50 [13] is reported as 0.16 mg/kg.
Compound `COc1ccc(C(=O)OCCN2CCC(Nc3nc4ccccc4n3Cc3ccc(F)cc3)CC2)cc1.Cl` has an ED50 [3] of 0.31 mg/kg and an ED50 [13] of 0.63 mg/kg.
`Fc1ccc(Cn2c(NC3CCN(C4CCCCC4)CC3)nc3ccccc32)cc1` showed an ED50 [3] of 0.31 mg/kg and an ED50 [13] greater than 2.5 mg/kg.
